Assay results published in ChEMBL document CHEMBL1159346, “Antineoplastic agents. 488. Isolation and structure of yukonin from a yukon territory fungus” (2003).
Converted amounts (≈) assume the structure as drawn.

Experiments:
Assay type in all cases: functional
Cryptococcus neoformans = test: Antimicrobial activity against Cryptococcus neoformans by broth microdilution method
In short: (§1)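 Yeast strains: Candida albicans ATCC 90028 and Cryptococcus neoformans ATCC 90112. Tested by broth microdilution following the NCCLS reference broth dilution method for yeasts. The MIC was read as the lowest compound concentration giving no visible growth (optically clear wells).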

Candida albicans = test: Antimicrobial activity against Candida albicans by broth microdilution method; in short: as §1
P388 = test: Cytotoxicity against mouse P388 cells
BXPC-3 = test: Cytotoxicity against human BxPC3 cells
MCF7 = test: Cytotoxicity against human MCF7 cells
SF-268 = test: Cytotoxicity against human SF268 cells
NCI-H460 = test: Cytotoxicity against human NCI-H460 cells
KM-20L2 = test: Cytotoxicity against human KM20L2 cells
DU-145 = test: Cytotoxicity against human DU145 cells

Row | MIC (Cryptococcus neoformans) [µg/mL] | MIC (Candida albicans) [µg/mL] | SMILES | GI50 (P388) [µg/mL] | GI50 (BXPC-3) [µg/mL] | GI50 (MCF7) [µg/mL] | GI50 (SF-268) [µg/mL] | GI50 (NCI-H460) [µg/mL] | GI50 (KM-20L2) [µg/mL] | GI50 (DU-145) [µg/mL]
1 | 16 (≈ 58.3 µM) | 64 (≈ 233 µM) | C[C@@]12CCC[C@]3(C)C4=CC(=O)OCC4=C[C@@H](OC1=O)[C@@H]23 | 0.31 (≈ 1.13 µM) | 1.8 (≈ 6.56 µM) | 0.69 (≈ 2.52 µM) | 0.57 (≈ 2.08 µM) | 0.48 (≈ 1.75 µM) | 0.45 (≈ 1.64 µM) | 0.34 (≈ 1.24 µM)
2 | 2 (≈ 6.57 µM) | 8 (≈ 26.3 µM) | CO[C@H]1OC(=O)C=C2C1=C[C@H]1OC(=O)[C@@]3(C)CCC[C@@]2(C)[C@@H]13 | 4.1 (≈ 13.5 µM) | 0.36 (≈ 1.18 µM) | 0.33 (≈ 1.08 µM) | 0.24 (≈ 0.789 µM) | 0.24 (≈ 0.789 µM) | 0.21 (≈ 0.69 µM) | 0.14 (≈ 0.46 µM)
3 | 64 (≈ 220 µM) | > 64 | C[C@@]12CCC[C@]3(C)C4=CC(=O)O[C@@H](O)C4=C[C@@H](OC1=O)[C@@H]23 [YUKONIN] | > 10 | 5.6 (≈ 19.3 µM) | 4 (≈ 13.8 µM) | 2.9 (≈ 9.99 µM) | 4.1 (≈ 14.1 µM) | 3.6 (≈ 12.4 µM) | 2.9 (≈ 9.99 µM)
